Assay results from ChEMBL document CHEMBL1649552 (2009).
In brackets after ≈: the same amount, converted by molar mass.

Key:
Format in all cases: functional
Streptococcus pneumoniae [1] = experiment: Antibacterial activity against Streptococcus pneumoniae assessed as susceptible isolates by CLSI M100-S17 method
Method in brief: (§1)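 CLSI broth microdilution on clinical isolates, using frozen in-house-prepared panels of test and comparator agents. MICs were read after 20 to 24 h incubation at 35°C in ambient air. Susceptible/intermediate categories were assigned by CLSI M100-S17 guidelines.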

Streptococcus agalactiae [2] = experiment: Antibacterial activity against Streptococcus agalactiae by CLSI M100-S17 method
Streptococcus pneumoniae [3] = experiment: Antibacterial activity against Streptococcus pneumoniae assessed as resistant isolates by CLSI M100-S17 method
Method in brief: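 Clinical isolates were tested by CLSI broth microdilution in frozen, in-house-prepared 96-well panels of the test agent and comparator agents. MICs were read and classed as susceptible, intermediate or resistant using CLSI M100-S17 breakpoints. The value is the share of isolates in each category.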

Streptococcus pneumoniae [4] = experiment: Antibacterial activity against Streptococcus pneumoniae assessed as intermediate isolates by CLSI M100-S17 method; method in brief: as §1
Streptococcus pyogenes [5] = experiment: Antibacterial activity against Streptococcus pyogenes by CLSI M100-S17 method
Streptococcus pyogenes [6] = experiment: Antibacterial activity against Streptococcus pyogenes assessed as susceptible isolates by CLSI M100-S17 method; method in brief: as §1
Moraxella catarrhalis = experiment: Antibacterial activity against Moraxella catarrhalis by CLSI M100-S17 method
Streptococcus agalactiae [7] = experiment: Antibacterial activity against Streptococcus agalactiae assessed as susceptible isolates by CLSI M100-S17 method; method in brief: as §1
Streptococcus pneumoniae [8] = experiment: Antibacterial activity against Streptococcus pneumoniae by CLSI M100-S17 method
Staphylococcus aureus [9] = experiment: Antibacterial activity against methicillin-resistant Staphylococcus aureus assessed as resistant isolates by CLSI M100-S17 method
Staphylococcus aureus [10] = experiment: Antibacterial activity against methicillin-resistant Staphylococcus aureus assessed as susceptible isolates by CLSI M100-S17 method
Staphylococcus aureus [11] = experiment: Antibacterial activity against methicillin-susceptible Staphylococcus aureus assessed as susceptible isolates by CLSI M100-S17 method
[12] = tested on: Staphylococcus epidermidis; experiment: Antibacterial activity against methicillin-susceptible Staphylococcus epidermidis assessed as resistant isolates by CLSI M100-S17 method
Enterococcus faecium [13] = experiment: Antibacterial activity against Enterococcus faecium assessed as intermediate isolates by CLSI M100-S17 method
Staphylococcus aureus [14] = experiment: Antibacterial activity against methicillin-susceptible Staphylococcus aureus by CLSI M100-S17 method
[15] = tested on: Staphylococcus epidermidis; experiment: Antibacterial activity against methicillin-resistant Staphylococcus epidermidis assessed as intermediate isolates by CLSI M100-S17 method
Enterococcus faecalis [16] = experiment: Antibacterial activity against Enterococcus faecalis by CLSI M100-S17 method
Staphylococcus aureus [17] = experiment: Antibacterial activity against methicillin-susceptible Staphylococcus aureus assessed as resistant isolates by CLSI M100-S17 method
[18] = tested on: Staphylococcus epidermidis; experiment: Antibacterial activity against methicillin-susceptible Staphylococcus epidermidis assessed as susceptible isolates by CLSI M100-S17 method
[19] = tested on: Staphylococcus epidermidis; experiment: Antibacterial activity against methicillin-resistant Staphylococcus epidermidis assessed as susceptible isolates by CLSI M100-S17 method
Enterococcus faecalis [20] = experiment: Antibacterial activity against Enterococcus faecalis assessed as resistant isolates by CLSI M100-S17 method
Staphylococcus aureus [21] = experiment: Antibacterial activity against methicillin-resistant Staphylococcus aureus by CLSI M100-S17 method
Staphylococcus aureus [22] = experiment: Antibacterial activity against methicillin-resistant Staphylococcus aureus assessed as intermediate isolates by CLSI M100-S17 method
Staphylococcus aureus [23] = experiment: Antibacterial activity against methicillin-susceptible Staphylococcus aureus assessed as intermediate isolates by CLSI M100-S17 method
Enterococcus faecium [24] = experiment: Antibacterial activity against Enterococcus faecium assessed as susceptible isolates by CLSI M100-S17 method
Enterococcus faecalis [25] = experiment: Antibacterial activity against Enterococcus faecalis assessed as intermediate isolates by CLSI M100-S17 method
[26] = tested on: Staphylococcus epidermidis; experiment: Antibacterial activity against methicillin-resistant Staphylococcus epidermidis by CLSI M100-S17 method
[27] = tested on: Staphylococcus epidermidis; experiment: Antibacterial activity against methicillin-susceptible Staphylococcus epidermidis by CLSI M100-S17 method
Enterococcus faecalis [28] = experiment: Antibacterial activity against Enterococcus faecalis assessed as susceptible isolates by CLSI M100-S17 method
[29] = tested on: Staphylococcus epidermidis; experiment: Antibacterial activity against methicillin-susceptible Staphylococcus epidermidis assessed as intermediate isolates by CLSI M100-S17 method
Enterococcus faecium [30] = experiment: Antibacterial activity against Enterococcus faecium by CLSI M100-S17 method
[31] = tested on: Staphylococcus epidermidis; experiment: Antibacterial activity against methicillin-resistant Staphylococcus epidermidis assessed as resistant isolates by CLSI M100-S17 method
Acinetobacter baumannii [32] = experiment: Antibacterial activity against Acinetobacter baumannii assessed as susceptible isolates by CLSI M100-S17 method
Escherichia coli [33] = experiment: Antibacterial activity against Escherichia coli assessed as susceptible isolates by CLSI M100-S17 method
Proteus mirabilis [34] = experiment: Antibacterial activity against Proteus mirabilis by CLSI M100-S17 method
Acinetobacter baumannii [35] = experiment: Antibacterial activity against Acinetobacter baumannii assessed as intermediate isolates by CLSI M100-S17 method
Pseudomonas aeruginosa [36] = experiment: Antibacterial activity against Pseudomonas aeruginosa assessed as resistant isolates by CLSI M100-S17 method
Escherichia coli [37] = experiment: Antibacterial activity against Escherichia coli assessed as intermediate isolates by CLSI M100-S17 method
Serratia marcescens [38] = experiment: Antibacterial activity against Serratia marcescens assessed as intermediate isolates by CLSI M100-S17 method
Escherichia coli [39] = experiment: Antibacterial activity against Escherichia coli by CLSI M100-S17 method
Klebsiella pneumoniae [40] = experiment: Antibacterial activity against Klebsiella pneumoniae assessed as susceptible isolates by CLSI M100-S17 method
Escherichia coli [41] = experiment: Antibacterial activity against Escherichia coli assessed as resistant isolates by CLSI M100-S17 method
Proteus mirabilis [42] = experiment: Antibacterial activity against Proteus mirabilis assessed as resistant isolates by CLSI M100-S17 method
Enterobacter cloacae [43] = experiment: Antibacterial activity against Enterobacter cloacae assessed as susceptible isolates by CLSI M100-S17 method
Klebsiella pneumoniae [44] = experiment: Antibacterial activity against Klebsiella pneumoniae assessed as resistant isolates by CLSI M100-S17 method
Serratia marcescens [45] = experiment: Antibacterial activity against Serratia marcescens assessed as resistant isolates by CLSI M100-S17 method
Pseudomonas aeruginosa [46] = experiment: Antibacterial activity against Pseudomonas aeruginosa assessed as intermediate isolates by CLSI M100-S17 method
Enterobacter cloacae [47] = experiment: Antibacterial activity against Enterobacter cloacae assessed as resistant isolates by CLSI M100-S17 method
Klebsiella pneumoniae [48] = experiment: Antibacterial activity against Klebsiella pneumoniae assessed as intermediate isolates by CLSI M100-S17 method
Enterobacter cloacae [49] = experiment: Antibacterial activity against Enterobacter cloacae assessed as intermediate isolates by CLSI M100-S17 method
Pseudomonas aeruginosa [50] = experiment: Antibacterial activity against Pseudomonas aeruginosa by CLSI M100-S17 method
Acinetobacter baumannii [51] = experiment: Antibacterial activity against Acinetobacter baumannii by CLSI M100-S17 method
Acinetobacter baumannii [52] = experiment: Antibacterial activity against Acinetobacter baumannii assessed as resistant isolates by CLSI M100-S17 method
Klebsiella oxytoca [53] = experiment: Antibacterial activity against Klebsiella oxytoca assessed as susceptible isolates by CLSI M100-S17 method
Klebsiella oxytoca [54] = experiment: Antibacterial activity against Klebsiella oxytoca assessed as intermediate isolates by CLSI M100-S17 method
Enterobacter cloacae [55] = experiment: Antibacterial activity against Enterobacter cloacae by CLSI M100-S17 method
Klebsiella oxytoca [56] = experiment: Antibacterial activity against Klebsiella oxytoca assessed as resistant isolates by CLSI M100-S17 method
Proteus mirabilis [57] = experiment: Antibacterial activity against Proteus mirabilis assessed as intermediate isolates by CLSI M100-S17 method
Serratia marcescens [58] = experiment: Antibacterial activity against Serratia marcescens by CLSI M100-S17 method
[59] = tested on: Stenotrophomonas maltophilia; experiment: Antibacterial activity against Stenotrophomonas maltophilia by CLSI M100-S17 method
Pseudomonas aeruginosa [60] = experiment: Antibacterial activity against Pseudomonas aeruginosa assessed as susceptible isolates by CLSI M100-S17 method
Proteus mirabilis [61] = experiment: Antibacterial activity against Proteus mirabilis assessed as susceptible isolates by CLSI M100-S17 method

Molecule: CC1(C)S[C@@H]2[C@H](NC(=O)Cc3ccccc3)C(=O)N2[C@H]1C(=O)O [PENICILLIN G]
- Activity (Streptococcus pneumoniae [1]): 79.3%
- MIC50 (Streptococcus agalactiae [2]): 0.06 mg/L (≈ 0.179 µM)
- MIC90 (Streptococcus agalactiae [2]): 0.25 mg/L (≈ 0.748 µM)
- Activity (Streptococcus pneumoniae [3]): 5%
- Activity (Streptococcus pneumoniae [4]): 15.7%
- MIC (Streptococcus pyogenes [5]): ≤ 0.03 mg/L
- MIC50 (Streptococcus pyogenes [5]): ≤ 0.03 mg/L
- MIC90 (Streptococcus pyogenes [5]): ≤ 0.03 mg/L
- Activity (Streptococcus pyogenes [6]): 100%
- MIC50 (Moraxella catarrhalis): > 8 mg/L
- MIC90 (Moraxella catarrhalis): > 8 mg/L
- Activity (Streptococcus agalactiae [7]): 100%
- MIC50 (Streptococcus pneumoniae [8]): 0.06 mg/L (≈ 0.179 µM)
- MIC90 (Streptococcus pneumoniae [8]): 0.25 mg/L (≈ 0.748 µM)

Molecule: CN[C@H](CC(C)C)C(=O)N[C@H]1C(=O)N[C@@H](CC(N)=O)C(=O)N[C@H]2C(=O)N[C@H]3C(=O)N[C@H](C(=O)N[C@H](C(=O)O)c4cc(O)cc(O)c4-c4cc3ccc4O)[C@H](O)c3ccc(c(Cl)c3)Oc3cc2cc(c3O[C@@H]2O[C@H](CO)[C@@H](O)[C@H](O)[C@H]2O[C@H]2C[C@](C)(N)[C@H](O)[C@H](C)O2)Oc2ccc(cc2Cl)[C@H]1O [VANCOMYCIN]
- Activity (Streptococcus pneumoniae [1]): 100%
- Activity (Staphylococcus aureus [9]): 0%
- MIC50 (Streptococcus agalactiae [2]): ≤ 0.25 mg/L
- MIC90 (Streptococcus agalactiae [2]): 0.25 mg/L (≈ 0.173 µM)
- Activity (Staphylococcus aureus [10]): 100%
- Activity (Staphylococcus aureus [11]): 100%
- Activity [12]: 0%
- Activity (Enterococcus faecium [13]): 0%
- MIC50 (Staphylococcus aureus [14]): 1 mg/L (≈ 0.69 µM)
- MIC90 (Staphylococcus aureus [14]): 1 mg/L (≈ 0.69 µM)
- Activity [15]: 0%
- MIC50 (Enterococcus faecalis [16]): 1 mg/L (≈ 0.69 µM)
- MIC90 (Enterococcus faecalis [16]): 2 mg/L (≈ 1.38 µM)
- Activity (Staphylococcus aureus [17]): 0%
- Activity [18]: 100%
- Activity [19]: 100%
- Activity (Enterococcus faecalis [20]): 0%
- MIC50 (Staphylococcus aureus [21]): 1 mg/L (≈ 0.69 µM)
- MIC90 (Staphylococcus aureus [21]): 1 mg/L (≈ 0.69 µM)
- Activity (Staphylococcus aureus [22]): 0%
- Activity (Staphylococcus aureus [23]): 0%
- MIC50 (Streptococcus pyogenes [5]): 0.5 mg/L (≈ 0.345 µM)
- MIC90 (Streptococcus pyogenes [5]): 0.5 mg/L (≈ 0.345 µM)
- Activity (Enterococcus faecium [24]): 87.9%
- Activity (Streptococcus pyogenes [6]): 100%
- Activity (Enterococcus faecalis [25]): 0%
- MIC90 [26]: 2 mg/L (≈ 1.38 µM)
- MIC90 [27]: 2 mg/L (≈ 1.38 µM)
- Activity (Enterococcus faecalis [28]): 100%
- Activity [29]: 0%
- MIC50 (Enterococcus faecium [30]): 0.5 mg/L (≈ 0.345 µM)
- MIC90 (Enterococcus faecium [30]): > 32 mg/L
- Activity [31]: 0%
- MIC50 (Streptococcus pneumoniae [8]): ≤ 0.25 mg/L
- MIC90 (Streptococcus pneumoniae [8]): 0.25 mg/L (≈ 0.173 µM)

Molecule: GENTAMICIN
- Activity (Acinetobacter baumannii [32]): 92%
- Activity (Staphylococcus aureus [9]): 13.2%
- Activity (Staphylococcus aureus [10]): 86.8%
- Activity (Escherichia coli [33]): 88.9%
- Activity (Staphylococcus aureus [11]): 96.7%
- Activity [12]: 31.5%
- MIC50 (Proteus mirabilis [34]): 1 mg/L
- MIC90 (Proteus mirabilis [34]): 2 mg/L
- MIC90 (Staphylococcus aureus [14]): 1 mg/L
- Activity [15]: 15%
- Activity (Acinetobacter baumannii [35]): 0%
- Activity (Pseudomonas aeruginosa [36]): 20.9%
- Activity (Escherichia coli [37]): 0.5%
- Activity (Serratia marcescens [38]): 3.7%
- MIC90 (Escherichia coli [39]): 16 mg/L
- Activity (Staphylococcus aureus [17]): 3.2%
- Activity (Klebsiella pneumoniae [40]): 96.7%
- Activity [18]: 58.3%
- Activity (Escherichia coli [41]): 10.6%
- Activity [19]: 30%
- Activity (Proteus mirabilis [42]): 3.4%
- Activity (Enterobacter cloacae [43]): 96.4%
- Activity (Klebsiella pneumoniae [44]): 2.9%
- MIC90 (Staphylococcus aureus [21]): > 32 mg/L
- Activity (Serratia marcescens [45]): 4.7%
- Activity (Pseudomonas aeruginosa [46]): 19%
- Activity (Staphylococcus aureus [22]): 0%
- Activity (Staphylococcus aureus [23]): 0.1%
- Activity (Enterobacter cloacae [47]): 3.6%
- Activity (Klebsiella pneumoniae [48]): 0.4%
- MIC50 [26]: 16 mg/L
- MIC90 [26]: > 32 mg/L
- Activity (Enterobacter cloacae [49]): 0%
- MIC90 [27]: > 32 mg/L
- MIC50 (Pseudomonas aeruginosa [50]): 4 mg/L
- MIC90 (Pseudomonas aeruginosa [50]): > 32 mg/L
- MIC90 (Acinetobacter baumannii [51]): 1 mg/L
- Activity (Acinetobacter baumannii [52]): 8%
- Activity (Klebsiella oxytoca [53]): 97%
- Activity [29]: 10.2%
- Activity (Klebsiella oxytoca [54]): 2%
- MIC90 (Enterobacter cloacae [55]): 1 mg/L
- Activity (Klebsiella oxytoca [56]): 1%
- Activity (Proteus mirabilis [57]): 0.8%
- MIC90 (Serratia marcescens [58]): 1 mg/L
- Activity [31]: 55%
- MIC50 [59]: 32 mg/L
- MIC90 [59]: > 32 mg/L
- Activity (Pseudomonas aeruginosa [60]): 60.1%
- Activity (Proteus mirabilis [61]): 95.8%
